Data published in ChEMBL document CHEMBL1772977, “Synthesis and biological evaluation of novel 4-benzylpiperazine ligands for sigma-1 receptor imaging” (Bioorg Med Chem, 2011).

Assays:
[1] = molecular target: Sigma non-opioid intracellular receptor 1 (Rattus norvegicus, UniProt Q9R0C9); test: Displacement of (+)-[3H]pentazocine from sigma 1 receptor in rat brain membranes by competitive binding assay; format: cell membranes
Procedure, shortened: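 Sigma-1 competition binding used rat brain membranes as receptor material with (+)-[3H]pentazocine as radioligand. Ki was derived by Cheng–Prusoff from at least three independent experiments, each in triplicate, and is reported as mean ± SD.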

[2] = Displacement of [3H]ditolylguanidine from sigma 2 receptor in rat liver membrane by competitive binding assay; format: cell membranes
Procedure, shortened: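 Sigma-2 competition binding used rat liver membranes with [3H]ditolylguanidine as radioligand. 10 µM dextrallorphan was present to mask sigma-1 sites. Ki was derived by Cheng–Prusoff from at least three independent experiments, each in triplicate, and is reported as mean ± SD.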

[3] = molecular target: 3-beta-hydroxysteroid-Delta(8),Delta(7)-isomerase (Homo sapiens, UniProt Q15125); test: Binding affinity to emopamil binding protein
3-beta-hydroxysteroid-Delta(8),Delta(7)-isomerase, sequence (Q15125 whole entry): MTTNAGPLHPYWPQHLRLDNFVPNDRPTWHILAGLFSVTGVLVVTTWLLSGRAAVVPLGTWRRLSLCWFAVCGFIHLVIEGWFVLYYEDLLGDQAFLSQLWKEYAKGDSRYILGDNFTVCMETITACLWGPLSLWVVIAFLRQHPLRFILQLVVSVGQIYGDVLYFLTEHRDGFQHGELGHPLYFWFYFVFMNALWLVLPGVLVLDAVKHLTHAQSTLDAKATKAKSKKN

Sigma non-opioid intracellular receptor 1, sequence (Q9R0C9 whole entry): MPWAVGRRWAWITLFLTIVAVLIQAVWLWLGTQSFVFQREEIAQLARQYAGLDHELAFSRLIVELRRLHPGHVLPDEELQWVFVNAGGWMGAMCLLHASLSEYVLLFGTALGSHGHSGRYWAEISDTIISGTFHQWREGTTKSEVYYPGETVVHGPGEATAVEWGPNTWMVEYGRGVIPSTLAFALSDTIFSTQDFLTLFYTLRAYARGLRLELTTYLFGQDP

SMILES | Ki [1] | Ki [2] | Ki [3]
Brc1ccc(CN2CCN(Cc3ccc4c(c3)OCO4)CC2)cc1 | 0.78 nM | 40.5 nM | 
Cc1ccc(CN2CCN(Cc3ccc4c(c3)OCO4)CC2)cc1 | 0.91 nM | 49.8 nM | 
COc1cc(CCN2CCN(CCCc3ccccc3)CC2)ccc1O[11CH3] |  |  | 1.72 nM
Fc1ccc(CN2CCN(Cc3ccc4c(c3)OCO4)CC2)cc1 | 0.85 nM | 52.2 nM | 
